Bioassay records (PubChem BioAssay)
An excerpt weighted towards active compounds, which were near 2.6% of everything screened.
ABCB6 inh MLPCN – ABCB6 transporter inhibitors, primary screen, K562-ABCB6 cells, flow cytometry, MLPCN library | ATP-binding cassette sub-family B member 6 (Homo sapiens), Q9NP58 | K562-ABCB6 porphyrin accumulation, 1 h; hits give low values | fluorescence ratio to DMSO, % at 10 µM | hit rate 0.19% among 360,000 | AID 602162, 2011;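 active = fluorescence ratio to DMSO below 75%, the collection mean minus 3 SD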;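 also: signal is porphyrin accumulated inside mitochondria; lower ratio means ABCB6 inhibition with less porphyrin fluorescence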
MC4R ag barr – MC4R agonists recruiting beta-arrestin, primary screen, cell-based, luminescence, agonist arm of biased-ligand search. U2OS MC4R beta-arrestin complementation; percent of melanotan II response, DMSO zero. activation, % at 8.9 µM. hit rate 0.98% among 360,000;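 active = activation above a per-plate cutoff, the mean activation of sample wells on that plate plus 3 SD, cut at about 8% in these data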
Target sequence (P32245 whole entry, looked up): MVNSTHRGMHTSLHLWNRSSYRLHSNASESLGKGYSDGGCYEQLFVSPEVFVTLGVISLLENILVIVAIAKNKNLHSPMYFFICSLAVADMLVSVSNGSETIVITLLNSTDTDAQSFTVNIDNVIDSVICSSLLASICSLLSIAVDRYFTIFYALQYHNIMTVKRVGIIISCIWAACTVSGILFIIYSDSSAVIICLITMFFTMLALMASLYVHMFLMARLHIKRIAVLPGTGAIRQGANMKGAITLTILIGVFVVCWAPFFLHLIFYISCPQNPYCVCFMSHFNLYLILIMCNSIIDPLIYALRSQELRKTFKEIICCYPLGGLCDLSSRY
hiPSC survival – enhancers of single-cell hiPSC survival, primary screen, ATPlite luminescence. 100% = ROCK inhibitor wells, 0% = DMSO. survival enhancement, % at 20 µM. hit rate 0.044% among 360,000. AID 602274, 2012; in the data active = survival enhancement above about 18%;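 also: cells exposed to compounds for 16 hours before the ATP read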
Granule exo inh – LAMP-1 surface exposure blockers, TALL-104 cells – cell-based, flow cytometry, MLPCN library, primary screen. TALL-104 LAMP-1 surface exposure; cells stimulated with thapsigargin and PMA. inhibition, % at 10 µM. hit rate 0.66% among 360,000. AID 651702, 2012;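 active = inhibition above about 55%, limit read from the data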
MC4R antagonist – MC4R antagonists of cAMP signaling, primary screen, cell-based, TR-FRET, antagonist arm of biased-ligand search. AID 540295, 2011. hit rate 0.48% among 360,000. MC4R-expressing cells, MTII-stimulated cAMP, LANCE TR-FRET. Melanocortin receptor 4 (Homo sapiens), P32245. inhibition, % at 6.5 µM;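 active = inhibition above its plate's cutoff, the mean of tested wells on that plate plus 3 SD, cut at about 29% in these data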
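Test system: U2OS cells stably expressing human melanocortin 4 receptor (MC4R); also added: Melanotan II challenge; compound: 6.5 µM single dose; timing: 30-min compound preincubation, 1-h Melanotan II challenge, 1-h detection, room temperature; signal: Eu-cAMP/anti-cAMP TR-FRET, emission 671 nm; repeats: one well per compound, no replicates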
Tb MetRS inh – T. brucei MetRS inhibitors, primary screen, biochemical, luminescence; purified T. brucei MetRS, ATP depletion, Kinase-Glo luminescence; inhibition, % at 11.9 µM; hit rate 0.4% among 360,000; AID 624268, 2012;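 active = inhibition above a per-plate cutoff of the control wells' mean inhibition plus 3 SD, cut at about 5.5% in these data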
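Dosing: 11.9 µM compound single dose, 0.9% DMSO; Assay system: purified T. brucei MetRS enzyme; Measured by: Kinase-Glo luciferase luminescence reporting remaining unconsumed ATP; Schedule: 15 min plus 2 h at 25 °C.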
TbMetRS confirm – T. brucei MetRS inhibitors, confirmation, biochemical, luminescence; shares compounds with Tb MetRS inh; T. brucei MetRS enzyme, luminescence (ATP depletion); inhibition, % at 11.9 µM; hit rate 93% among 1,400; in the data active = inhibition above about 7%
Jurkat tox – Jurkat T cell cytotoxicity, cytotoxicity control for T. brucei MetRS inhibitor project, luminescence, high throughput. inhibition, % at 8.3 µM. shares compounds with Tb MetRS inh. hit rate 12% among 1,400. Jurkat cells viability, ATP luminescence. AID 624413, 2012; in the data active = inhibition above about 15%
Tb MetRS inh FP – T. brucei MetRS inhibitors, orthogonal assay for T. brucei MetRS inhibitor project, biochemical, fluorescence polarization; inhibition, % at 11.9 µM; shares compounds with Tb MetRS inh; hit rate 44% among 1,400; purified T. brucei MetRS; AID 651607, 2012; in the data active = inhibition above about 17%
Numbers stand for hits; . = inactive; / = no result given.

SMILES	ABCB6 inh MLPCN	MC4R ag barr	hiPSC survival	Granule exo inh	MC4R antagonist	Tb MetRS inh	TbMetRS confirm	Jurkat tox	Tb MetRS inh FP
O=C(c1ccc(CS(=O)Cc2cccc(Cl)c2)o1)N1CCN(c2ccc(F)cc2)CC1 (centres undefined)	.	.	.	.	.	.	/	/	/
CCCCCCCCNc1ncnc2ccccc12	.	.	.	.	.	11	25	46	.
Cc1[nH]n(-c2ccccc2)c(=O)c1C(c1ccc(O)c([N+](=O)[O-])c1)c1c(C)[nH]n(-c2ccccc2)c1=O	.	.	.	.	.	13	.	.	.
COc1ccc([C@H]2CN(c3ccc(OC)cc3)C(=O)[C@@H]2CC(=O)Nc2ccc(Br)cc2)cc1	.	.	.	.	.	8.6	19	.	.
Cc1cc(NS(=O)(=O)c2ccc(NC(=O)CCSc3ccc(F)cc3)cc2)nc(C)n1	.	.	.	.	.	.	/	/	/
C=CCc1cccc(CNc2nc3ccccc3n2CCC)c1O	.	.	.	.	.	19	31	.	18
O=C(CSc1nnc2ccc(-c3ccc(Br)cc3)nn12)NCC1CCCO1 (centres undefined)	.	.	.	.	.	8.0	33	.	.
CCOc1ccc(S(=O)(=O)N2CCCCC2)cc1NC(=O)Cc1cc(OC)c(OC)c(OC)c1	.	.	.	.	.	.	/	/	/
N#Cc1c(N)n(C2OC(CO)C(O)C2O)c2ncnc(N)c12 (centres undefined)	.	.	.	.	.	7.8	30	97	.
COc1ccc(OCCn2c(N)nc3ccccc32)cc1	.	.	.	.	.	39	62	.	32
O=C(CCC(=O)OCc1ccc(Br)cc1)Nc1ccccc1	.	.	.	.	.	6.1	14	.	.
O=C(c1ccc(C(F)(F)F)cc1)N1CCN(c2ccc(N3CCOCC3)nn2)CC1	.	.	.	.	.	.	/	/	/
O=C1C(=O)c2cccnc2-c2ncccc21	.	/	.	105	/	15	9.7	97	.
Nc1c(NC(=O)CC[n+]2ccccc2)cccc1[N+](=O)[O-]	.	.	.	.	.	11	18	.	.
O=C(CSc1ccc(-c2nc3ccccc3[nH]2)cn1)Nc1ccc2c(c1)OCCO2	.	.	.	.	.	.	/	/	/
CCCCNS(=O)(=O)c1ccc2nc(-c3cccnc3)cc(C(=O)NCCCOC)c2c1	.	.	.	.	.	.	/	/	/
CCCc1nc2c(=O)n(C)c(=O)nc-2n(C)n1	.	.	.	.	.	17	20	73	.
Cc1ccc2nc(/C(C#N)=C/c3ccc(-c4ccccc4C(=O)O)o3)[nH]c2c1	.	.	.	.	.	6.0	22	.	.
CCOP(=O)(OCC)/C(=N/OC(=O)c1ccccc1C)C(N)=O	.	.	.	.	.	.	/	/	/
O=C(C[C@H]1C(=O)N(Cc2ccccc2)C[C@@H]1Cc1ccccc1)Nc1ccc(Br)cc1	.	.	.	.	.	10	30	.	.
CSC[C@H]1CN(Cc2ccccc2)C(=O)[C@@H]1CC(=O)Nc1ccc(Br)cc1	.	.	.	.	.	17	30	.	.
Cc1ccc(NC(=O)CNc2cc(S(=O)(=O)N3CCOCC3)ccc2NCC2CCCO2)cc1F (centres undefined)	.	.	.	.	.	15	21	.	.
Cc1cccc(NS(=O)(=O)c2c(C)[nH]c(C)c2C(=O)N2CCCC2)c1	.	.	.	.	.	26	55	.	20
COc1ccc(NC(=O)C(NC(C)=O)C(=O)Nc2ccc(F)cc2)cc1 (centres undefined)	.	.	.	.	.	9.6	19	.	.
COc1cc(-c2cnc3c(NC=O)cc(-c4ccc(C)cc4)cn23)cc(OC)c1OC	.	.	.	.	.	.	/	/	/
SMILES	ABCB6 inh MLPCN	MC4R ag barr	hiPSC survival	Granule exo inh	MC4R antagonist	Tb MetRS inh	TbMetRS confirm	Jurkat tox	Tb MetRS inh FP
O=C(NCC(O)COc1ccc([N+](=O)[O-])cc1)Nc1ccccc1 (centres undefined)	.	.	.	.	.	42	62	.	41
Cn1c2c(c(=O)n3ncnc13)CCCC2	.	.	.	.	.	.	/	/	/
c1ccc(N2CCN(c3cnc4ccccc4n3)CC2)cc1	.	.	.	.	.	.	/	/	/
O=C(NNC(=O)c1ccc(-n2cncn2)c([N+](=O)[O-])c1)c1cccc(Cl)c1	.	.	.	.	.	35	59	.	31
O=C(NCC1CCCO1)C1CC(=O)N(C2CCCC2)C1 (centres undefined)	.	.	.	.	.	.	/	/	/
CCOC(=O)/C(C#N)=C1\CC2CCC1(C)C2(C)C (centres undefined)	.	.	.	.	.	.	/	/	/
C#CCN1C=CC(=O)[C@@H](O)[C@H]1c1ccccc1Br	.	.	.	.	.	.	/	/	/
CNC(=S)NNC(=O)c1ccc(=O)n(Cc2ccc(Cl)cc2Cl)c1	.	.	.	.	.	7.8	20	.	.
O=C(c1cn(Cc2ccccc2)nc1-c1cccnc1)N1CCc2ccccc2C1	.	.	.	.	.	.	/	/	/
CN(CC(=O)Nc1ccc(Cl)cc1)C(=O)c1cccc(S(=O)(=O)N(C)C)c1	.	.	.	.	.	9.1	18.9	.	.
O=S(=O)(NCc1ccccc1)[C@@H]1CC2C=CC1C2 (some centres undefined)	.	.	.	.	.	.	/	/	/
COc1ccccc1C1CC(=O)Oc2cc(OC)c(OC)c(OC)c21 (centres undefined)	.	.	.	.	.	.	/	/	/
